Results published in ChEMBL document CHEMBL5303300, “EUbOPEN Chemogenomics Library - Multiplex” (2023).
Several values for one entry are separate records, joined by “and”; a condition that tells them apart may be missing. Equal values may be shown once.

System: HEK-293T
Assay: Multiplex assay against HEK293T
Assay type: toxicity, cell-based
Conditions: human, number of replicates 2
Procedure, shortened: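 Live cells carried four stains from seeding: Hoechst33342, BioTracker Green Microtubule Cytoskeleton Dye, MitoTracker Red and Annexin V Alexa Fluor 680. They were imaged on a CQ1 microscope at 37°C and 5% CO2 after compound addition. Using CellPathfinder machine-learning gating, cells were split into Hoechst high-intensity objects or normal cells, normal cells into healthy, pyknosed or fragmented nuclei, and pyknosed cells into mitotic or apoptotic; tubulin, mitochondrial-mass and membrane-permeability phenotypes are per cents of healthy-nucleus cells.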

[1] = 12 h, 1 µM, compound concentration 1 uM
[2] = 12 h, 10 µM, compound concentration 10 uM
[3] = 24 h, 1 µM, compound concentration 1 uM
[4] = 24 h, 10 µM, compound concentration 10 uM
[5] = 48 h, 1 µM, compound concentration 1 uM
[6] = 48 h, 10 µM, compound concentration 10 uM

Cc1cn(CCN2CCN(c3ccccc3-c3cc(C#N)cc(C(=O)NCCCN4CCCC4)c3)CC2)c2ccccc12
Population Apoptotic (%) [1]: 34% and 44%
Population Fragmented Nuclei (%) [1]: 3%
Population Healthy Nuclei (%) [1]: 82% and 84%
Population Hoechst High Intensity Objects (%) [1]: 7% and 6%
Population Membrane Permeable-Phenotype (%) [1]: 3% and 4%
Population Mitochondria Different-Phenotype (%) [1]: 26% and 20%
Population Mitotic Cells (%) [1]: 65% and 55%
Population Normal (%) [1]: 92% and 93%
Population Pyknosed Nuclei (%) [1]: 13% and 12%
Population Tubulin-Different-Phenotype (%) [1]: 72% and 71%
Total Cell Count [1]: 634 and 574
Population Apoptotic (%) [2]: 70% and 65%
Population Fragmented Nuclei (%) [2]: 2%
Population Healthy Nuclei (%) [2]: 81% and 78%
Population Hoechst High Intensity Objects (%) [2]: 5%
Population Membrane Permeable-Phenotype (%) [2]: 2% and 1%
Population Mitochondria Different-Phenotype (%) [2]: 71% and 72%
Population Mitotic Cells (%) [2]: 30% and 34%
Population Normal (%) [2]: 94%
Population Pyknosed Nuclei (%) [2]: 16% and 18%
Population Tubulin-Different-Phenotype (%) [2]: 97% and 94%
Total Cell Count [2]: 511 and 463
Population Apoptotic (%) [3]: 46% and 42%
Population Fragmented Nuclei (%) [3]: 5% and 3%
Population Healthy Nuclei (%) [3]: 86% and 89%
Population Hoechst High Intensity Objects (%) [3]: 8%
Population Membrane Permeable-Phenotype (%) [3]: 3%
Population Mitochondria Different-Phenotype (%) [3]: 12%
Population Mitotic Cells (%) [3]: 53% and 57%
Population Normal (%) [3]: 91%
Population Pyknosed Nuclei (%) [3]: 7% and 6%
Population Tubulin-Different-Phenotype (%) [3]: 57% and 51%
Total Cell Count [3]: 1111 and 826
Population Apoptotic (%) [4]: 77% and 76%
Population Fragmented Nuclei (%) [4]: 1% and 3%
Population Healthy Nuclei (%) [4]: 85% and 79%
Population Hoechst High Intensity Objects (%) [4]: 9% and 4%
Population Membrane Permeable-Phenotype (%) [4]: 1% and 2%
Population Mitochondria Different-Phenotype (%) [4]: 88% and 81%
Population Mitotic Cells (%) [4]: 22% and 23%
Population Normal (%) [4]: 90% and 95%
Population Pyknosed Nuclei (%) [4]: 12% and 16%
Population Tubulin-Different-Phenotype (%) [4]: 97% and 95%
Total Cell Count [4]: 524 and 487
Population Apoptotic (%) [5]: 16% and 21%
Population Fragmented Nuclei (%) [5]: 14% and 8%
Population Healthy Nuclei (%) [5]: 82% and 87%
Population Hoechst High Intensity Objects (%) [5]: 10% and 8%
Population Membrane Permeable-Phenotype (%) [5]: 5% and 3%
Population Mitochondria Different-Phenotype (%) [5]: 1% and 4%
Population Mitotic Cells (%) [5]: 83% and 78%
Population Normal (%) [5]: 89% and 91%
Population Pyknosed Nuclei (%) [5]: 3% and 4%
Population Tubulin-Different-Phenotype (%) [5]: 27% and 31%
Total Cell Count [5]: 2524 and 1476
Population Apoptotic (%) [6]: 65% and 73%
Population Fragmented Nuclei (%) [6]: 6% and 8%
Population Healthy Nuclei (%) [6]: 82% and 77%
Population Hoechst High Intensity Objects (%) [6]: 7% and 11%
Population Membrane Permeable-Phenotype (%) [6]: 3% and 1%
Population Mitochondria Different-Phenotype (%) [6]: 57% and 66%
Population Mitotic Cells (%) [6]: 34% and 26%
Population Normal (%) [6]: 92% and 88%
Population Pyknosed Nuclei (%) [6]: 10% and 14%
Population Tubulin-Different-Phenotype (%) [6]: 90% and 93%
Total Cell Count [6]: 709 and 587

COc1ccc(F)c(F)c1C(=O)c1cnc(NC2CCN(S(C)(=O)=O)CC2)nc1N [RG-547]
Population Apoptotic (%) [1]: 71% and 70%
Population Fragmented Nuclei (%) [1]: 1% and 3%
Population Healthy Nuclei (%) [1]: 86% and 87%
Population Hoechst High Intensity Objects (%) [1]: 8%
Population Membrane Permeable-Phenotype (%) [1]: 4%
Population Mitochondria Different-Phenotype (%) [1]: 21% and 18%
Population Mitotic Cells (%) [1]: 28% and 29%
Population Normal (%) [1]: 91%
Population Pyknosed Nuclei (%) [1]: 11% and 8%
Population Tubulin-Different-Phenotype (%) [1]: 57% and 48%
Total Cell Count [1]: 469 and 554
Population Apoptotic (%) [2]: 62% and 82%
Population Fragmented Nuclei (%) [2]: 3% and 4%
Population Healthy Nuclei (%) [2]: 91% and 86%
Population Hoechst High Intensity Objects (%) [2]: 8% and 11%
Population Membrane Permeable-Phenotype (%) [2]: 2% and 1%
Population Mitochondria Different-Phenotype (%) [2]: 24% and 33%
Population Mitotic Cells (%) [2]: 37% and 17%
Population Normal (%) [2]: 91% and 88%
Population Pyknosed Nuclei (%) [2]: 5% and 8%
Population Tubulin-Different-Phenotype (%) [2]: 59% and 65%
Total Cell Count [2]: 491 and 448
Population Apoptotic (%) [3]: 86% and 67%
Population Fragmented Nuclei (%) [3]: 3% and 5%
Population Healthy Nuclei (%) [3]: 90% and 87%
Population Hoechst High Intensity Objects (%) [3]: 5% and 7%
Population Membrane Permeable-Phenotype (%) [3]: 5% and 3%
Population Mitochondria Different-Phenotype (%) [3]: 8% and 9%
Population Mitotic Cells (%) [3]: 13% and 32%
Population Normal (%) [3]: 94% and 92%
Population Pyknosed Nuclei (%) [3]: 5% and 7%
Population Tubulin-Different-Phenotype (%) [3]: 33% and 37%
Total Cell Count [3]: 670 and 592
Population Apoptotic (%) [4]: 63% and 66%
Population Fragmented Nuclei (%) [4]: 4% and 2%
Population Healthy Nuclei (%) [4]: 89% and 87%
Population Hoechst High Intensity Objects (%) [4]: 9% and 15%
Population Membrane Permeable-Phenotype (%) [4]: 0%
Population Mitochondria Different-Phenotype (%) [4]: 42% and 37%
Population Mitotic Cells (%) [4]: 36% and 33%
Population Normal (%) [4]: 90% and 84%
Population Pyknosed Nuclei (%) [4]: 6% and 9%
Population Tubulin-Different-Phenotype (%) [4]: 63% and 61%
Total Cell Count [4]: 395 and 403
Population Apoptotic (%) [5]: 61% and 72%
Population Fragmented Nuclei (%) [5]: 11%
Population Healthy Nuclei (%) [5]: 86%
Population Hoechst High Intensity Objects (%) [5]: 5%
Population Membrane Permeable-Phenotype (%) [5]: 1% and 2%
Population Mitochondria Different-Phenotype (%) [5]: 2% and 4%
Population Mitotic Cells (%) [5]: 38% and 27%
Population Normal (%) [5]: 94%
Population Pyknosed Nuclei (%) [5]: 1%
Population Tubulin-Different-Phenotype (%) [5]: 24% and 25%
Total Cell Count [5]: 841 and 644
Population Apoptotic (%) [6]: 73% and 80%
Population Fragmented Nuclei (%) [6]: 5%
Population Healthy Nuclei (%) [6]: 89% and 84%
Population Hoechst High Intensity Objects (%) [6]: 17% and 13%
Population Membrane Permeable-Phenotype (%) [6]: 0%
Population Mitochondria Different-Phenotype (%) [6]: 50% and 55%
Population Mitotic Cells (%) [6]: 26% and 20%
Population Normal (%) [6]: 82% and 86%
Population Pyknosed Nuclei (%) [6]: 5% and 10%
Population Tubulin-Different-Phenotype (%) [6]: 67% and 65%
Total Cell Count [6]: 329 and 336

CCN1C(=O)N(c2c(F)c(OC)cc(OC)c2F)Cc2cnc3[nH]c(CN4CCOCC4)cc3c21 [PEMIGATINIB]
Population Apoptotic (%) [1]: 58% and 63%
Population Fragmented Nuclei (%) [1]: 3%
Population Healthy Nuclei (%) [1]: 82% and 83%
Population Hoechst High Intensity Objects (%) [1]: 7% and 9%
Population Membrane Permeable-Phenotype (%) [1]: 3% and 0%
Population Mitochondria Different-Phenotype (%) [1]: 15% and 20%
Population Mitotic Cells (%) [1]: 41% and 36%
Population Normal (%) [1]: 92% and 90%
Population Pyknosed Nuclei (%) [1]: 13%
Population Tubulin-Different-Phenotype (%) [1]: 51% and 60%
Total Cell Count [1]: 617 and 677
Population Apoptotic (%) [2]: 64% and 53%
Population Fragmented Nuclei (%) [2]: 4% and 2%
Population Healthy Nuclei (%) [2]: 83% and 87%
Population Hoechst High Intensity Objects (%) [2]: 12% and 8%
Population Membrane Permeable-Phenotype (%) [2]: 2%
Population Mitochondria Different-Phenotype (%) [2]: 31% and 18%
Population Mitotic Cells (%) [2]: 35% and 46%
Population Normal (%) [2]: 87% and 91%
Population Pyknosed Nuclei (%) [2]: 11% and 9%
Population Tubulin-Different-Phenotype (%) [2]: 77% and 68%
Total Cell Count [2]: 550 and 620
Population Apoptotic (%) [3]: 41% and 56%
Population Fragmented Nuclei (%) [3]: 8% and 7%
Population Healthy Nuclei (%) [3]: 82% and 83%
Population Hoechst High Intensity Objects (%) [3]: 7% and 8%
Population Membrane Permeable-Phenotype (%) [3]: 3% and 1%
Population Mitochondria Different-Phenotype (%) [3]: 7% and 5%
Population Mitotic Cells (%) [3]: 58% and 43%
Population Normal (%) [3]: 92% and 91%
Population Pyknosed Nuclei (%) [3]: 9%
Population Tubulin-Different-Phenotype (%) [3]: 29% and 30%
Total Cell Count [3]: 1042 and 1171
Population Apoptotic (%) [4]: 52% and 58%
Population Fragmented Nuclei (%) [4]: 4% and 5%
Population Healthy Nuclei (%) [4]: 86% and 89%
Population Hoechst High Intensity Objects (%) [4]: 12% and 11%
Population Membrane Permeable-Phenotype (%) [4]: 1%
Population Mitochondria Different-Phenotype (%) [4]: 19% and 16%
Population Mitotic Cells (%) [4]: 47% and 41%
Population Normal (%) [4]: 87% and 88%
Population Pyknosed Nuclei (%) [4]: 8% and 4%
Population Tubulin-Different-Phenotype (%) [4]: 71% and 61%
Total Cell Count [4]: 678 and 726
Population Apoptotic (%) [5]: 17%
Population Fragmented Nuclei (%) [5]: 14% and 12%
Population Healthy Nuclei (%) [5]: 83% and 84%
Population Hoechst High Intensity Objects (%) [5]: 7% and 9%
Population Membrane Permeable-Phenotype (%) [5]: 6% and 2%
Population Mitochondria Different-Phenotype (%) [5]: 0%
Population Mitotic Cells (%) [5]: 82%
Population Normal (%) [5]: 92% and 90%
Population Pyknosed Nuclei (%) [5]: 2% and 3%
Population Tubulin-Different-Phenotype (%) [5]: 10% and 18%
Total Cell Count [5]: 2805 and 2683
Population Apoptotic (%) [6]: 33% and 24%
Population Fragmented Nuclei (%) [6]: 9% and 10%
Population Healthy Nuclei (%) [6]: 87% and 86%
Population Hoechst High Intensity Objects (%) [6]: 13% and 12%
Population Membrane Permeable-Phenotype (%) [6]: 3% and 4%
Population Mitochondria Different-Phenotype (%) [6]: 2% and 4%
Population Mitotic Cells (%) [6]: 66% and 75%
Population Normal (%) [6]: 86% and 87%
Population Pyknosed Nuclei (%) [6]: 3%
Population Tubulin-Different-Phenotype (%) [6]: 55%
Total Cell Count [6]: 1120 and 944
